Assays:
[1] = biological target: Delta-type opioid receptor (Homo sapiens, UniProt P41143); experiment: Displacement of [3H]naltrindole from human delta opioid receptor expressed in CHO cells; type: cell-based
How it was run: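 Competition binding on membranes of CHO cells stably expressing human δ receptor, using [3H]naltrindole and 12 compound concentrations. Incubated 3 h at 25 °C in 50 mM Tris-HCl, pH 7.5.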

Mu-type opioid receptor [2] = biological target: T1, Mu-type opioid receptor (Homo sapiens, UniProt P35372); experiment: biochemical; type: cell-based, CHO
[3] = biological target: T2, Kappa-type opioid receptor (Homo sapiens, UniProt P41145); experiment: biochemical; type: cell-based, CHO
[4] = Displacement of [3H]naltrindole from human delta opioid receptor expressed in CHO cells
[5] = biological target: T2, Kappa-type opioid receptor; experiment: Functional activity at human kappa opioid receptor expressed CHO cells by [35S]GTPgammaS binding assay; type: cell-based
[6] = biological target: T2, Kappa-type opioid receptor; experiment: Activity at human kappa opioid receptor expressed in CHO cells by [35S]GTP-gamma-S binding assay; type: functional, cell-based
Mu-type opioid receptor [7] = biological target: T1, Mu-type opioid receptor; experiment: Activity at human mu opioid receptor expressed in CHO cells by [35S]GTP-gamma-S binding assay; type: functional, cell-based
Mu-type opioid receptor [8] = biological target: T1, Mu-type opioid receptor; experiment: Functional activity at human mu opioid receptor expressed in CHO cells by [35S]GTP-gamma-S binding assay; type: cell-based
How it was run: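 Human µ receptor stably expressed in CHO cells; membranes at 7.5 µg protein/tube, incubated 60 min at 30 °C with 12 compound concentrations, 3 µM GDP and […] [35S]GTPγS in pH 7.4 Tris/MgCl2/NaCl/EGTA buffer. […] Antagonist mode used 200 nM DAMGO. At least 3 experiments in triplicate.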

[9] = biological target: T2, Kappa-type opioid receptor; experiment: Activity at human kappa opioid receptor expressed in CHO cells by [35S]GTPgammaS binding assay at 10 uM; type: functional, cell-based
How it was run: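 Membranes from CHO cells stably expressing human κ receptor (15 µg protein/tube), 12 compound concentrations, 60 min at 30 °C in Tris-HCl/MgCl2/NaCl/EGTA buffer pH 7.4 with 3 µM GDP and […] [35S]GTPγS. Filtration count, expressed as % stimulation over basal, giving Emax and EC50. […] At least 3 experiments in triplicate.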

T1 sequence (P35372 whole entry): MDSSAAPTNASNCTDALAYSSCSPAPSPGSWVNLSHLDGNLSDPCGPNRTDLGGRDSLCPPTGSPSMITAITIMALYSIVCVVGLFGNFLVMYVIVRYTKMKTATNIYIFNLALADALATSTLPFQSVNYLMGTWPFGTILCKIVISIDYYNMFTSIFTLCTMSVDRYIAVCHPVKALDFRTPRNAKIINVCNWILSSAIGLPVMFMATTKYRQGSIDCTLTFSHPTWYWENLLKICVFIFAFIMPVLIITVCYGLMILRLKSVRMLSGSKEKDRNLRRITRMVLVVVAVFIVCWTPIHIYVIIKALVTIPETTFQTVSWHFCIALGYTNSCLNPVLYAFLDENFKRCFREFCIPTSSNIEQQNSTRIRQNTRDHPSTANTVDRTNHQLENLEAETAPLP
Sequence of Delta-type opioid receptor (P41143 whole entry): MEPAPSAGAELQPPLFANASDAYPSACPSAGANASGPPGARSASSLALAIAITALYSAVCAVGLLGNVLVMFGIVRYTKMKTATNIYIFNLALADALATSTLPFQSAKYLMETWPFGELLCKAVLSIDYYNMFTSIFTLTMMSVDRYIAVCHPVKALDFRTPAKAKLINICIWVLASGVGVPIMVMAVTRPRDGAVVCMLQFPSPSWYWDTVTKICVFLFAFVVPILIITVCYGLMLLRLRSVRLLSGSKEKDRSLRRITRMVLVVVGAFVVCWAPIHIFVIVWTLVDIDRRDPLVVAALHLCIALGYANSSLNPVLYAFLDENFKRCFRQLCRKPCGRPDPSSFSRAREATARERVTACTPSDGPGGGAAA
T2 sequence (P41145 whole entry): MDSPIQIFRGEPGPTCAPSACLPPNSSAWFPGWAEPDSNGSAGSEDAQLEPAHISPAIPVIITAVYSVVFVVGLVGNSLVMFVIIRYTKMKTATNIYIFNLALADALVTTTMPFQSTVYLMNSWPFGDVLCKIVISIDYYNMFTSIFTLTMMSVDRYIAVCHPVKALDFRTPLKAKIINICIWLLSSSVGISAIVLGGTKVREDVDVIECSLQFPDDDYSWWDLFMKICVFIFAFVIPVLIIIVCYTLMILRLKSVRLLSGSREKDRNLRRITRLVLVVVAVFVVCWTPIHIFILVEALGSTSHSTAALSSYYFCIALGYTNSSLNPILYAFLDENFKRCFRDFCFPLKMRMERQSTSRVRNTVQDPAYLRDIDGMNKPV

| Structure (SMILES) | Ki [1] | Ki (Mu-type opioid receptor [2]) | Ki [3] | Activity ([5]; filed as agonist) | EC50 [6] | Emax [6] | EC50 (Mu-type opioid receptor [7]) | Emax (Mu-type opioid receptor [7]) | further results |
| --- | --- | --- | --- | --- | --- | --- | --- | --- | --- |
| Oc1ccc2c(c1)[C@]13CCCCC1[C@H](C2)N(CC1CC1)CC3 (single isomer, unassigned; (+)) | 13 nM |  |  |  |  |  |  |  |  |
| C#CCN1CC[C@]23CCCC[C@H]2[C@H]1Cc1ccc(O)cc13 |  | 0.003 nM | 0.003 nM |  |  |  |  |  | Ki [4]: 0.62 nM |
| O=C(CCCCCCCCC(=O)Oc1ccc2c(c1)[C@@]13CCCCC1[C@@H](C2)N(C[C@@H]1CCCO1)CC3)Oc1ccc2c(c1)[C@@]13CCCCC1[C@@H](C2)N(C[C@@H]1CCCO1)CC3 (some centres not stated) | 8.3 nM | 0.67 nM | 1.2 nM | Agonist | 8.8 nM | 140% | 12 nM | 69% | IC50 (Mu-type opioid receptor [7]): 360 nM; Imax (Mu-type opioid receptor [7]): 48% |
| Oc1ccc2c(c1)[C@@]13CCCCC1[C@@H](C2)N(C[C@@H]1CCCO1)CC3 (some centres not stated) |  | 0.01 nM | 0.15 nM |  |  |  |  |  | Ki [4]: 0.27 nM |
| O=C(CCC(=O)Nc1ccc2c(c1)[C@@]13CCCCC1[C@@H](C2)N(CC1CCC1)CC3)Nc1ccc2c(c1)[C@@]13CCCCC1[C@@H](C2)N(CC1CCC1)CC3 (some centres not stated) |  | 3.3 nM | 3.8 nM |  |  |  |  |  |  |
| O=C(/C=C/C(=O)Nc1ccc2c(c1)[C@@]13CCCCC1[C@@H](C2)N(CC1CCC1)CC3)Nc1ccc2c(c1)[C@@]13CCCCC1[C@@H](C2)N(CC1CCC1)CC3 (some centres not stated) | 160 nM | 13 nM | 7.3 nM |  |  |  |  |  |  |
| C[C@@H](NC(=O)[C@@H](N)Cc1ccc(O)cc1)C(=O)NCC(=O)N(C)[C@@H](Cc1ccccc1)C(=O)NCCO |  |  |  |  |  |  |  |  | Activity (Mu-type opioid receptor [8]; filed as agonist): Agonist |
| Nc1ccc2c(c1)[C@@]13CCCC[C@H]1[C@@H](C2)N(CC1CCC1)CC3 |  | 3.7 nM | 1.8 nM |  |  |  |  |  |  |
| CN1CC[C@]23c4c5ccc(OC(=O)CCCCCCCCC(=O)Oc6ccc7c(c6)[C@@]68CCCCC6[C@@H](C7)N(CC6CCC6)CC8)c4O[C@H]2[C@@H](O)C=C[C@H]3[C@H]1C5 (some centres not stated) | 3.9 nM | 0.22 nM | 0.11 nM | Agonist | 2.3 nM | 150% | 2.5 nM | 110% | Activity (Mu-type opioid receptor [8]; filed as agonist): Agonist |
| O=C(CCCCCCCCC(=O)Oc1ccc2c(c1)[C@]13CCCCC1[C@H](C2)N(CC1CCC1)CC3)Oc1ccc2c(c1)[C@@]13CCCCC1[C@@H](C2)N(CC1CCC1)CC3 (single isomer, unassigned; (+)) | 23 nM | 2.2 nM | 1.2 nM | Agonist | 7.9 nM | 77% |  | 28% | IC50 (Mu-type opioid receptor [7]): 460 nM; Imax (Mu-type opioid receptor [7]): 71% |
| Oc1ccc2c(c1)[C@]13CCCCC1[C@H](C2)N(CC1CCC1)CC3 (single isomer, unassigned; (+)) | > 10000 nM |  | 55 nM |  |  |  |  |  |  |
| O=C(CCC(=O)Oc1ccc2c(c1)[C@@]13CCCCC1[C@@H](C2)N(CC1CCC1)CC3)Oc1ccc2c(c1)[C@@]13CCCCC1[C@@H](C2)N(CC1CCC1)CC3 (some centres not stated) | 9.4 nM | 0.16 nM | 0.076 nM |  |  |  |  |  |  |
| O=C(CCCCCCCCC(=O)Oc1ccc2c(c1)[C@@]13CCCCC1[C@@H](C2)N(CC1CCC1)CC3)Oc1ccccc1 (some centres not stated) | 11 nM | 0.44 nM | 0.3 nM | Agonist | 3.8 nM | 170% | 5.1 nM | 93% | Activity (Mu-type opioid receptor [8]; filed as agonist): Agonist |
| O=C(O)CCCCCCCCC(=O)Oc1ccc2c(c1)[C@@]13CCCCC1[C@@H](C2)N(CC1CCC1)CC3 (some centres not stated) | 18 nM | 0.71 nM | 0.29 nM | Agonist | 2.8 nM | 75% | 3 nM | 110% | Activity (Mu-type opioid receptor [8]; filed as agonist): Agonist |
| O=C(CCCCCCCCC(=O)Oc1ccc2c(c1)[C@@]13CCCCC1[C@@H](C2)N(CC1CCC1)CC3)Nc1ccc2c(c1)[C@@]13CCCCC1[C@@H](C2)N(CC1CCC1)CC3 (some centres not stated) | 12 nM | 0.65 nM | 0.38 nM |  | 8.8 nM | 55% | 4.4 nM | 56% | Activity ([5]; filed as partial agonist): Partial agonist; IC50 (Mu-type opioid receptor [7]): 150 nM; Imax (Mu-type opioid receptor [7]): 61%; Imax [9]: 65 µM; Activity (Mu-type opioid receptor [8]; filed as partial agonist): Partial agonist |
| O=C(/C=C/C=C/C(=O)Oc1ccc2c(c1)[C@@]13CCCCC1[C@@H](C2)N(CC1CCC1)CC3)Oc1ccc2c(c1)[C@@]13CCCCC1[C@@H](C2)N(CC1CCC1)CC3 (some centres not stated) | 28 nM | 2.8 nM | 0.62 nM | Agonist | 17 nM | 91% | 19 nM | 96% | Activity (Mu-type opioid receptor [8]; filed as agonist): Agonist |
| O=C(CCCCCCCCC(=O)Nc1ccc2c(c1)[C@@]13CCCCC1[C@@H](C2)N(CC1CCC1)CC3)Nc1ccc2c(c1)[C@@]13CCCCC1[C@@H](C2)N(CC1CCC1)CC3 (some centres not stated) | 38 nM | 5.7 nM | 7.5 nM |  |  |  |  |  |  |
| C#CCN1CC[C@]23CCCCC2[C@H]1Cc1ccc(OC(=O)CCCCCCCCC(=O)Oc2ccc4c(c2)[C@@]25CCCCC2[C@@H](C4)N(CC#C)CC5)cc13 (some centres not stated) | 190 nM | 14 nM | 10 nM |  |  |  |  |  |  |
| O=C(/C=C/C(=O)Oc1ccc2c(c1)[C@@]13CCCC[C@H]1[C@@H](C2)N(CC1CCC1)CC3)Oc1ccc2c(c1)[C@@]13CCCC[C@H]1[C@@H](C2)N(CC1CCC1)CC3 |  |  | 0.08 nM |  |  |  |  |  |  |
| Oc1ccc2c(c1)[C@@]13CCCC[C@H]1[C@@H](C2)N(CC1CC1)CC3 |  |  |  |  |  |  |  |  | Activity (Mu-type opioid receptor [8]; filed as partial agonist): Partial agonist |
| O=C(CCCCCCCCC(=O)Oc1ccc2c(c1)[C@]13CCCCC1[C@H](C2)N(CC1CCC1)CC3)Oc1ccc2c(c1)[C@]13CCCCC1[C@H](C2)N(CC1CCC1)CC3 (some centres not stated) | 700 nM | 130 nM | 130 nM |  |  |  |  |  |  |
| O=C(CCCCCCCCC(=O)Oc1ccc2c(c1)[C@@]13CCCCC1[C@@H](C2)N(CC1CC1)CC3)Oc1ccc2c(c1)[C@@]13CCCCC1[C@@H](C2)N(CC1CCC1)CC3 (single isomer, unassigned; (-)) | 4.4 nM | 0.34 nM | 0.23 nM | Agonist | 2.5 nM | 110% | 2.9 nM | 41% | IC50 (Mu-type opioid receptor [7]): 96 nM; Imax (Mu-type opioid receptor [7]): 64%; Activity (Mu-type opioid receptor [8]; filed as partial agonist): Partial agonist |
| Oc1ccc2c(c1)[C@@]13CCCC[C@H]1[C@@H](C2)N(CC1CCC1)CC3 |  |  |  | Agonist |  |  |  |  | Imax (Mu-type opioid receptor [7]): 50%; Activity (Mu-type opioid receptor [8]; filed as partial agonist): Partial agonist |
